Measurements: ChEMBL document CHEMBL1136888, “Design, synthesis, and biological evaluation of novel diarylalkyl amides as TRPV1 antagonists” (Bioorg Med Chem, 2009)

The compounds below were run against Transient receptor potential cation channel subfamily V member 1 (Rattus norvegicus, UniProt O35433) (assay: Antagonist activity at TRPV1 in Sprague-Dawley rat DRG neuron assessed as reduction of capsaicin-stimulated 45Ca2+ uptake).
Format: functional
How it was run: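 Neonatal Sprague-Dawley rat DRG neurons (all spinal levels) dissociated with collagenase/trypsin and cultured 3 days with C6 glioma-conditioned medium. Washed in HEPES (10 mM, pH 7.4) Ca/Mg-free HBSS. Exposed to 45Ca2+ plus 0.5 µM capsaicin with compound for 10 min at room temperature. Cells washed, SDS-lysed, scintillation counted.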

Transient receptor potential cation channel subfamily V member 1, sequence (O35433 whole entry): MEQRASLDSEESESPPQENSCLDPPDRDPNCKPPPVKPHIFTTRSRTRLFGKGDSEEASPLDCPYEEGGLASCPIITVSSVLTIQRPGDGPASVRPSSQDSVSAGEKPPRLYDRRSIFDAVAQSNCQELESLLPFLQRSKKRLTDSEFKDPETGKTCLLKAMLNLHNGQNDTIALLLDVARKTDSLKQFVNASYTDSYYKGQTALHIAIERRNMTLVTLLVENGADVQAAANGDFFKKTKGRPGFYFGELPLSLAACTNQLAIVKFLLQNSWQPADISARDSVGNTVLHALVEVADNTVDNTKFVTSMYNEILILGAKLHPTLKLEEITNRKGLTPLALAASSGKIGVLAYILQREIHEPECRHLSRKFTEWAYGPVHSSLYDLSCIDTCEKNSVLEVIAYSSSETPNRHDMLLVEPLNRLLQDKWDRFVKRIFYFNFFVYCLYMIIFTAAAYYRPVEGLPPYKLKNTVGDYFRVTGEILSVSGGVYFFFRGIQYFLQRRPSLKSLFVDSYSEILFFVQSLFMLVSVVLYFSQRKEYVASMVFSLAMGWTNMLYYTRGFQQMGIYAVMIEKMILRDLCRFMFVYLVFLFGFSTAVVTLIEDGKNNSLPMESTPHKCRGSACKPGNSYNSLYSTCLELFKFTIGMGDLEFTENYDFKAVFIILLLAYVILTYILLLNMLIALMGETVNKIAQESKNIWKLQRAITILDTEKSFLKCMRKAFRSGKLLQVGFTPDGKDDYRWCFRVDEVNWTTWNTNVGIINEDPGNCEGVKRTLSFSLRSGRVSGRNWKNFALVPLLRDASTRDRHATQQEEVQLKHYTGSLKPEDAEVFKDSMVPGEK

IC50 [µM]	SMILES
0.2	CC(C)(C)c1cc(CCC(=O)NCc2ccc(NS(C)(=O)=O)c(F)c2)cc(C(C)(C)C)c1
> 10	CS(=O)(=O)Nc1ccc(CNC(=O)/C=C/c2ccc(I)cc2)cc1F
0.21	CC1(c2ccc(CCC(=O)NCc3cc(F)c(NS(C)(=O)=O)c(C#N)c3)cc2)CC1
0.17	CC(C)(C)c1ccc(CCC(=O)NCc2ccc(NS(C)(=O)=O)c(F)c2)cc1
4.3	CC1(C)Cc2cc(/C=C/C(=O)NCc3ccc(NS(C)(=O)=O)c(F)c3)ccc2O1
0.057	CC1(C)CCC(C)(C)c2cc(CCC(=O)NCc3cc(F)c(NS(C)(=O)=O)c(C#N)c3)ccc21
7.2	CC1(C)CCc2cc(CCC(=O)NCc3ccc(NS(C)(=O)=O)c(F)c3)ccc2O1
0.085	CC(C)(C)c1ccc(CCC(=O)NCc2cc(F)c(NS(C)(=O)=O)c(C#N)c2)cc1
0.71	CC(C)(C)c1ccc(CNC(=O)NCc2ccc(NS(C)(=O)=O)c(F)c2)cc1
2.8	CC(C)(C)c1ccc(CNC(=O)CCc2ccc(NS(C)(=O)=O)c(F)c2)cc1
0.92	CC(C)(C)c1cc(/C=C/C(=O)NCc2ccc(NS(C)(=O)=O)c(F)c2)c2c(c1)CCCO2
0.39	CC1(c2ccc(/C=C/C(=O)NCc3ccc(NS(C)(=O)=O)c(F)c3)cc2)CC1
1.4	CC1(C)CCc2cc(/C=C/C(=O)NCc3ccc(NS(C)(=O)=O)c(F)c3)ccc2O1
0.28	CC(C)(C)c1cc2c(c(CCC(=O)NCc3ccc(NS(C)(=O)=O)c(F)c3)c1)OCCC2
> 10	CS(=O)(=O)Nc1ccc(CNC(=O)CCc2ccc(Br)cc2)cc1F
1.5	CC(C)(C)c1cc(/C=C/C(=O)NCc2ccc(NS(C)(=O)=O)c(F)c2)c2c(c1)CCO2
> 10	CC(C)Oc1ccc(CCC(=O)NCc2ccc(NS(C)(=O)=O)c(F)c2)cc1
0.18	CC1(C)CCC(C)(C)c2cc(CCC(=O)NCc3ccc(NS(C)(=O)=O)c(F)c3)ccc21
5	CC(C)(C)c1cc2c(c(CCC(=O)NCc3ccc(NS(C)(=O)=O)c(F)c3)c1)OCC2
> 10	CC1(C)Cc2cc(CCC(=O)NCc3ccc(NS(C)(=O)=O)c(F)c3)ccc2O1
> 10	CC(C)(C)Oc1ccc(CCC(=O)NCc2ccc(NS(C)(=O)=O)c(F)c2)cc1
0.36	CS(=O)(=O)Nc1ccc(CNC(=O)CCc2ccc(CC3CC3)cc2)cc1F
0.34	CC1(C)CCC(C)(C)c2cc(/C=C/C(=O)NCc3ccc(NS(C)(=O)=O)c(F)c3)ccc21
0.64	CC(C)Cc1ccc(CCC(=O)NCc2ccc(NS(C)(=O)=O)c(F)c2)cc1
2.5	CS(=O)(=O)Nc1ccc(CNC(=O)CCc2cc(C(F)(F)F)cc(C(F)(F)F)c2)cc1F
> 10	CS(=O)(=O)Nc1ccc(CNC(=O)CCc2ccccc2)cc1F
4.6	CS(=O)(=O)Nc1ccc(CNC(=O)CCc2ccc(C(F)(F)F)cc2)cc1F
